ChEMBL document CHEMBL1914305, “Synthesis and structure-activity evaluation of isatin-β-thiosemicarbazones with improved selective activity toward multidrug-resistant cells expressing P-glycoprotein” (J Med Chem, 2011)

Experiments:
OVCAR-8 = assay: Cytotoxicity against human OVCAR8 cells after 72 hrs by MTT assay; format: functional, cell-based; details: OVCAR-8, 72 h
In short: (§1)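 Lines grown in RPMI with 10% FBS and 2 mM L-glutamine. MTT assay: 4000 cells/well attached 24 h before serially diluted drug, then 72 h exposure at 37 °C, 5% CO2. MTT in IMDM 4 h, lysis in acidified ethanol 15 min, absorbance 570 nm minus 690 nm. IC50 is the concentration halving untreated absorbance. Three independent experiments, each in triplicate.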

NCI/ADR-RES = assay: Cytotoxicity against adriamycin-selected human NCI/ADR-RES cells after 72 hrs by MTT assay; format: functional, cell-based; in short: as §1
HEK293 [1] = assay: Cytotoxicity against human HEK293 cells after 72 hrs by MTT assay; format: functional, cell-based; details: HEK293, 72 h
In short: (§2)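 Grown in DMEM with 10% FBS. MTT assay: 4000 cells/well, 24 h settling, serial dilutions of drug, 72 h at 37 °C in 5% CO2. MTT in IMDM 4 h, then acidified ethanol 15 min, A570 with 690 nm background. IC50 is the concentration reducing absorbance to 50% of untreated control. Three experiments in triplicate. KB-V1-R comes from KB-V1 grown long-term drug-free.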

HEK293 [2] = assay: Cytotoxicity against human HEK293 cells transfected with plasmid expressing MDR1 after 72 hrs by MTT assay; format: functional, cell-based; details: HEK293, 72 h
In short: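 ABCB1-transfected HEK293 grown in DMEM with 10% FBS and 1 mg/mL G418. MTT assay: 4000 cells/well for 24 h, serial drug dilutions, 72 h at 37 °C, 5% CO2. MTT 4 h, acidified ethanol lysis, A570 corrected at 690 nm. IC50 at 50% of untreated absorbance. Three experiments in triplicate.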

[3] = Cytotoxicity against human ZR-75B cells after 72 hrs by MTT assay; format: functional, cell-based; in short: as §1
[4] = Cytotoxicity against doxorubicin-selected human ZR-75B cells after 72 hrs by MTT assay; format: functional, cell-based; in short: as §1
MDA-MB-231 [5] = assay: Cytotoxicity against human MDA-MB-231 cells after 72 hrs by MTT assay; format: functional, cell-based; details: MDA-MB-231, 72 h; in short: as §1
MDA-MB-231 [6] = assay: Cytotoxicity against human MDA-MB-231 cells selected at 100 ug/ml vinblastine after 72 hrs by MTT assay; format: functional, cell-based; details: MDA-MB-231, 72 h, in the assay text read “100 ng/ml” for “100 ug/ml”; in short: as §1
NIH3T3 [7] = assay: Cytotoxicity against mouse NIH/3T3 cells after 72 hrs by MTT assay; format: cell-based; details: NIH3T3, 72 h; in short: as §2
NIH3T3 [8] = assay: Cytotoxicity against mouse NIH/3T3 cells selected at 30 ug/ml vincristine after 72 hrs by MTT assay; format: functional, cell-based; details: NIH3T3, 72 h, in the assay text read “30 ng/ml” for “30 ug/ml”; in short: as §2
NIH3T3 [9] = assay: Cytotoxicity against mouse NIH/3T3 cells transfected with wild type p-glycoprotein ABCB1 selected at 600 ug/ml vincristine after 72 hrs by MTT assay; format: functional, cell-based; details: NIH3T3, 72 h, in the assay text read “600 ng/ml” for “600 ug/ml”; in short: as §2
NIH3T3 [10] = assay: Cytotoxicity against 2.4 ug/mL vincristine selected mouse NIH/3T3 cells transfected with P-gp Ser to Asp phosphorylation mutant after 72 hrs by MTT assay; format: functional, cell-based; details: NIH3T3, 72 h; in short: as §2
NIH3T3 [11] = assay: Cytotoxicity against mouse NIH/3T3 cells transfected with wild-type P-gp G185 after 72 hrs by MTT assay; format: functional, cell-based; details: NIH3T3, 72 h; in short: as §2
NIH3T3 [12] = assay: Cytotoxicity against mouse NIH/3T3 cells selected at 1 ug/mL colchicine after 72 hrs by MTT assay; format: functional, cell-based; details: NIH3T3, 72 h; in short: as §2
[13] = Cytotoxicity against human Ew36 cells after 72 hrs by MTT assay; format: functional, cell-based; details: Ew36, 72 h; in short: as §1
[14] = Cytotoxicity against human Ew36 cells selected at 120 ng/mL vincristine after 72 hrs by MTT assay; format: functional, cell-based; details: Ew36, 72 h; in short: as §1
[15] = Cytotoxicity against human MES-SA cells after 72 hrs by MTT assay; format: functional, cell-based
In short: (§3)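 MES-SA and MES-SA/Dx5 lines kept in McCoy's 5A with 10% FBS. MTT assay: seeded at 4000 cells/well for 24 h, serial drug dilutions, 72 h at 37 °C and 5% CO2. MTT 4 h, acidified ethanol lysis, A570 corrected at 690 nm. IC50 is 50% absorbance versus untreated wells. Three separate experiments in triplicate.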

[16] = Cytotoxicity against adriamycin-selected human MES-SA cells after 72 hrs by MTT assay; format: functional, cell-based; in short: as §3
SW-620 [17] = assay: Cytotoxicity against human SW620 cells after 72 hrs by MTT assay; format: functional, cell-based; details: SW-620, 72 h; in short: as §1
SW-620 [18] = assay: Cytotoxicity against human SW620 cells selected at 20 ng/mL adriamycin after 72 hrs by MTT assay; format: functional, cell-based; details: SW-620, 72 h; in short: as §1
LLC-PK1 [19] = assay: Cytotoxicity against pig LLC-PK1 cells transfected with empty vector after 72 hrs by MTT assay; format: cell-based; details: Sus scrofa, LLC-PK1, 72 h
In short: (§4)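 LLC-PK1 empty-vector lines grown in M199 with 10% FBS; transfected lines also in 0.5 mg/mL G418. MTT assay: 4000 cells/well for 24 h, then serially diluted drug for 72 h at 37 °C, 5% CO2. MTT 4 h, acidified ethanol, A570 minus 690 nm. IC50 is 50% of untreated absorbance. Triplicate wells, three experiments.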

LLC-PK1 [20] = assay: Cytotoxicity against pig LLC-PK1 cells after 72 hrs by MTT assay; format: cell-based; details: Sus scrofa, LLC-PK1, 72 h; in short: as §4
CHO [21] = assay: Cytotoxicity against CHO cells after 72 hrs by MTT assay; format: cell-based; details: Cricetulus griseus
In short: (§5)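 CHO and colchicine-selected C5 cells kept in AlphaMEM with 10% FBS. MTT assay: 4000 cells/well settled 24 h, then serially diluted drug added. Incubated 72 h at 37 °C, 5% CO2. MTT in IMDM for 4 h, then acidified ethanol lysis for 15 min. Read A570, background-corrected at 690 nm. IC50 is the concentration giving 50% of untreated absorbance. Three experiments, each in triplicate.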

CHO [22] = assay: Cytotoxicity against CHO cells selected at 1 ug/mL colchicine after 72 hrs by MTT assay; format: functional, cell-based; details: Cricetulus griseus; in short: as §5
[23] = Selectivity ratio of IC50 for pig LLC-PK1 cells transfected with empty vector to IC50 for pig LLC-PK1 cells; format: ADME, cell-based, Sus scrofa; details: read-out: Ratio IC50
In short: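 Selectivity ratio: IC50 in the parental or empty-vector cells divided by IC50 in the P-gp-expressing cells (KB-V1, or ABCB1-transfected LLC-PK1). MTT assay: 4000 cells/well established for 24 h, then 72 h exposure to serially diluted drug at 37 °C, 5% CO2. MTT for 4 h, acidified ethanol lysis, A570 corrected at A690. IC50 is the concentration giving 50% of untreated absorbance, from at least three experiments.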

[24] = Cytotoxicity against P-gp-negative human KB-3-1 cells after 72 hrs by MTT assay in presence of 1 uM verapamil; format: functional, cell-based; details: KB 3-1, 72 h
In short: (§6)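 KB-3-1 and KB-V1 cells in DMEM. Test drug co-administered with a P-gp inhibitor at: verapamil 1 uM, CsA 10 uM, DCPQ 100 nM, TQR 100 nM. MTT assay after 72 h at 37 °C: 4000 cells/well, MTT 4 h, acidified ethanol, A570 corrected at 690 nm. IC50 ± SD at 50% of untreated absorbance. Three experiments in triplicate.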

[25] = Cytotoxicity against P-gp-negative human KB-3-1 cells after 72 hrs by MTT assay in presence of 10 uM CsA; format: functional, cell-based; details: KB 3-1, 72 h; in short: as §6
[26] = Cytotoxicity against P-gp expressing human KBV1 cells after 72 hrs by MTT assay in presence of 1 uM verapamil; format: functional, cell-based; details: KB-V1, 72 h; in short: as §6
[27] = Cytotoxicity against P-gp expressing human KBV1 cells after 72 hrs by MTT assay in presence of 10 uM CsA; format: functional, cell-based; details: KB-V1, 72 h; in short: as §6
[28] = Cytotoxicity against P-gp expressing human KBV1 cells after 72 hrs by MTT assay in presence of 100 uM DCPQ; details: KB-V1, 72 h
[29] = Aqueous solubility of the compound; format: physicochemical; details: buffer
[30] = Cytotoxicity against P-gp-negative human KB-3-1 cells after 72 hrs by MTT assay in presence of 100 nM TQR; details: KB 3-1, 72 h
[31] = Cytotoxicity against P-gp expressing human KBV1 cells after 72 hrs by MTT assay in presence of 100 nM TQR; details: KB-V1, 72 h
[32] = Cytotoxicity against P-gp-negative human KB-3-1 cells after 72 hrs by MTT assay in presence of 100 nM DCPQ; details: KB 3-1, 72 h

solubility [29]: < 0.2 µg/mL
Compound: COc1ccc(NC(=S)NNC2=c3ccccc3=NC2=O)cc1
IC50 (OVCAR-8): 6.69 µM
IC50 (NCI/ADR-RES): 3.79 µM
IC50 (HEK293 [1]): 6.23 µM
IC50 (HEK293 [2]): 2.55 µM
IC50 [3]: 5.06 µM
IC50 [4]: 1.21 µM
IC50 (MDA-MB-231 [5]): 13.8 µM
IC50 (MDA-MB-231 [6]): 4.86 µM
IC50 (NIH3T3 [7]): 8.12 µM
IC50 (NIH3T3 [8]): 4.58 µM
IC50 (NIH3T3 [9]): 3.59 µM
IC50 (NIH3T3 [10]): 3.14 µM
IC50 (NIH3T3 [11]): 1.06 µM
IC50 (NIH3T3 [12]): 3.17 µM
IC50 [13]: 2.48 µM
IC50 [14]: 0.99 µM
IC50 [15]: 22.4 µM
IC50 [16]: 13.8 µM
IC50 (SW-620 [17]): 9.04 µM
IC50 (SW-620 [18]): 3.74 µM
IC50 (LLC-PK1 [19]): 36.8 µM
IC50 (LLC-PK1 [20]): 3.99 µM
IC50 (CHO [21]): 3.04 µM
IC50 (CHO [22]): 0.97 µM
selectivity ratio [23]: 9.2
IC50 [24]: 9.68 µM
IC50 [25]: 11.4 µM
IC50 [26]: 2.23 µM
IC50 [27]: 8.33 µM
IC50 [28]: 14 µM
IC50 [30]: 12.1 µM
IC50 [31]: 11.6 µM
IC50 [32]: 12.4 µM
